Measurements published in ChEMBL document CHEMBL3797058, “Sorazolons, Carbazole Alkaloids from Sorangium cellulosum Strain Soce375” (J Nat Prod, 2016).
Values after ≈ are worked out from the molar mass of the structure shown. Active and inactive are the calls of the source. The calls are words filed in the database; no cut-off is given here.

Legend:
Wickerhamomyces anomalus = experiment: Antimicrobial activity against Wickerhamomyces anomalus DSM 6766 by serial dilution method; format: functional, organism-based
How it was run: (§1)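 MIC by serial dilution (150 μL) in 96-well tissue-culture plates; 20 μL aliquots of compound at 1 mg/mL tested; methanol as negative control.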

Pseudomonas aeruginosa = experiment: Antimicrobial activity against Pseudomonas aeruginosa PA14 by serial dilution method; format: functional; how it was run: as §1
[1] = system: Mycolicibacterium smegmatis; experiment: Antimicrobial activity against Mycobacterium smegmatis ATCC 700084 by serial dilution method; format: functional, organism-based; how it was run: as §1
Bacillus subtilis = experiment: Antimicrobial activity against Bacillus subtilis DSM 10 by serial dilution method; format: functional; how it was run: as §1
L929 = experiment: Cytotoxicity against mouse L929 cells; format: cell-based
How it was run: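 Mouse fibroblast L929 cells exposed to 3.0 μL of each compound; MIC determined by serial dilution (60 μL) in 96-well tissue-culture plates.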

Mucor hiemalis = experiment: Antimicrobial activity against Mucor hiemalis DSM 2656 by serial dilution method; format: functional; how it was run: as §1
Escherichia coli [2] = experiment: Antimicrobial activity against Escherichia coli TolC by serial dilution method; format: functional; how it was run: as §1
Micrococcus luteus = experiment: Antimicrobial activity against Micrococcus luteus DSM 1790 by serial dilution method; format: functional; how it was run: as §1
Escherichia coli [3] = experiment: Antimicrobial activity against Escherichia coli DSM 1116 by serial dilution method; format: functional, organism-based; how it was run: as §1
Staphylococcus aureus = experiment: Antimicrobial activity against Staphylococcus aureus Newman by serial dilution method; format: functional; how it was run: as §1
Candida albicans = experiment: Antimicrobial activity against Candida albicans DSM 1665 by serial dilution method; format: functional, organism-based; how it was run: as §1
[4] = Mus musculus, L929, read-out: IC50

MIC (Wickerhamomyces anomalus)	MIC (Pseudomonas aeruginosa)	MIC [1]	MIC (Bacillus subtilis)	MIC (Mucor hiemalis)	MIC (Escherichia coli [2])	MIC (Micrococcus luteus)	MIC (Escherichia coli [3])	MIC (Staphylococcus aureus)	MIC (Candida albicans)	SMILES	IC50 (L929; l929)	IC50 (L929; [4])
inactive	inactive	inactive	inactive	inactive	inactive	inactive	inactive	inactive	inactive	Cc1ccc2c([nH]c3ccccc32)c1C=O	Not Active	–
inactive	inactive	inactive	inactive	inactive	inactive	inactive	inactive	inactive	inactive	C[C@@]1(O)C(=O)[C@H]([C@H]2C(=O)[C@@](C)(O)[C@](C)(O)c3[nH]c4ccccc4c32)c2c([nH]c3ccccc23)[C@@]1(C)O	Not Active	–
inactive	inactive	inactive	inactive	inactive	inactive	inactive	inactive	inactive	inactive	C[C@@]1(O)C(=O)Cc2c([nH]c3ccccc23)[C@@]1(C)O	Not Active	–
inactive	inactive	inactive	8.3 µg/mL (≈ 30.4 µM)	inactive	inactive	16.6 µg/mL (≈ 60.7 µM)	inactive	16.6 µg/mL (≈ 60.7 µM)	inactive	CO[C@]1(C)c2[nH]c3ccccc3c2C(=O)C(=O)[C@@]1(C)O	–	76.8 µM
inactive	inactive	inactive	16.6 µg/mL (≈ 78.6 µM)	inactive	67 µg/mL (≈ 317 µM)	33.3 µg/mL (≈ 158 µM)	inactive	33.3 µg/mL (≈ 158 µM)	inactive	Cc1c(O)cc2c([nH]c3ccccc32)c1C	–	85.2 µM
inactive	inactive	inactive	inactive	inactive	inactive	inactive	inactive	inactive	inactive	C=C1c2[nH]c3ccccc3c2C[C@@H](O)[C@@]1(C)O	Not Active	–
inactive	inactive	inactive	inactive	inactive	inactive	inactive	inactive	inactive	inactive	CO[C@]1(C)c2[nH]c3ccccc3c2CC(=O)[C@@]1(C)O	Not Active	–
inactive	inactive	inactive	16.6 µg/mL (≈ 39.5 µM)	67 µg/mL (≈ 159 µM)	33.3 µg/mL (≈ 79.2 µM)	16.6 µg/mL (≈ 39.5 µM)	inactive	16.6 µg/mL (≈ 39.5 µM)	inactive	Cc1c(O)c(-c2c(O)c(C)c(C)c3[nH]c4ccccc4c23)c2c([nH]c3ccccc32)c1C	–	4.99 µM
inactive	inactive	inactive	inactive	inactive	inactive	inactive	inactive	inactive	inactive	C[C@@]1(O)C(=O)C(=O)c2c([nH]c3ccccc23)[C@@]1(C)O	Not Active	–
